Legend:
[1] = target: T1, Xanthine dehydrogenase/oxidase (Bos taurus, UniProt P80457); test: Inhibition of bovine xanthine oxidase using xanthine as substrate measured for 6 mins at 50 uM at 25 degC by spectrophotometry; conditions: cattle, 0.1 h
Method in brief: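 Xanthine substrate, 25 °C, in 50 mM K₂HPO₄ buffer at pH 7.8. Xanthine was added as an 84.8 μg/mL solution in the same buffer; this is the added solution's concentration, not the final one. Test compounds were dissolved in DMSO and added at various concentrations.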

[2] = target: T1, Xanthine dehydrogenase/oxidase; test: Mixed-type inhibition of bovine xanthine oxidase using xanthine as substrate at 1.4 to 5.6 uM by Lineweaver-Burk plot; conditions: cattle
[3] = target: T1, Xanthine dehydrogenase/oxidase; test: Inhibition of bovine xanthine oxidase using xanthine as substrate measured for 6 mins at 25 degC by spectrophotometry

T1 sequence (P80457 whole entry): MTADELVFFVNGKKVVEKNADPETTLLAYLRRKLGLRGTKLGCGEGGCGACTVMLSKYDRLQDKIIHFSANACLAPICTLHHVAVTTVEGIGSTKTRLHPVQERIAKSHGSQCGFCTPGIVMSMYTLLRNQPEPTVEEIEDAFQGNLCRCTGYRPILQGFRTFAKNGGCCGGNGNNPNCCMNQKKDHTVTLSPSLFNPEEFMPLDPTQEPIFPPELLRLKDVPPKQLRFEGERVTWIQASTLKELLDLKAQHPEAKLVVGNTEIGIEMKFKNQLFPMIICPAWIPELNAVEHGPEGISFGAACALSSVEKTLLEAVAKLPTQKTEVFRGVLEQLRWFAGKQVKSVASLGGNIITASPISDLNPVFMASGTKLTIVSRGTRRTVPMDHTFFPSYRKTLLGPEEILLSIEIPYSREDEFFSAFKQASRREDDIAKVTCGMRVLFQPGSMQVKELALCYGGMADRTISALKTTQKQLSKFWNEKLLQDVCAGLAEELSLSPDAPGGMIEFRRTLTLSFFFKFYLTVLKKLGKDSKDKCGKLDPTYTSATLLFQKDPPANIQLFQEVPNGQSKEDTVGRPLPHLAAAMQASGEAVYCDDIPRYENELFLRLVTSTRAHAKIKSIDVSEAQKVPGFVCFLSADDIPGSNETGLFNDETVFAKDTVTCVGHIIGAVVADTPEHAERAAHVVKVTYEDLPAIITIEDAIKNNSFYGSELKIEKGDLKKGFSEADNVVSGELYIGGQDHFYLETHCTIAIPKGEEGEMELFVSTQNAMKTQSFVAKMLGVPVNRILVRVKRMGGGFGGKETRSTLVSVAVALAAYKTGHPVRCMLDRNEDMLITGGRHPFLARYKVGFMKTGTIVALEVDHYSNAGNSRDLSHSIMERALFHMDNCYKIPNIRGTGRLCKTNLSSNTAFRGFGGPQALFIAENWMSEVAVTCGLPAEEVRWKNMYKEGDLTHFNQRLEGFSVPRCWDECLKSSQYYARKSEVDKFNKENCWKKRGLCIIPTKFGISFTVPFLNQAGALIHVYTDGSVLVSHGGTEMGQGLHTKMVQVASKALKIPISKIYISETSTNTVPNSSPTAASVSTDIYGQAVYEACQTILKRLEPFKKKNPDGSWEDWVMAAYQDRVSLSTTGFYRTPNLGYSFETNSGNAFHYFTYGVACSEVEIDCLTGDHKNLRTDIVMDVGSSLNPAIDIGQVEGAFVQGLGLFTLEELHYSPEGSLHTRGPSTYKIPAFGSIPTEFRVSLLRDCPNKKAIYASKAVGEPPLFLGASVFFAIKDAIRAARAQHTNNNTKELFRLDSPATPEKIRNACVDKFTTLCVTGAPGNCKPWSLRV

Row | inhibition at 50 µM [1] [%] | Structure (SMILES) | further results
1 | < 10 | COc1cccc2c1C(=O)c1c(OC)cc(C[N+](C)(C)C)cc1C2=O | 
2 | < 10 | COc1cccc2c1C(=O)c1c(OC)cc(C[N+](C)(C)c3ccccc3)cc1C2=O | 
3 | 9.77 | COc1cccc2c1C(=O)c1c(OC)cc(CO)cc1C2=O | 
4 | 93.3 | O=Cc1cc(O)c2c(c1)C(=O)c1cccc(O)c1C2=O | inhibition (INH) [2]: Active; IC50 [3]: 2.79 µM; inhibition (INH) ([3]; cattle, 0.1 h): Dose-dependent effect
5 | 36.5 | COc1cccc2c1C(=O)c1c(OC)cc(C=O)cc1C2=O | 
6 | < 10 | COc1cccc2c1C(=O)c1c(OC)cc(/C=N/O)cc1C2=O | 
7 | < 10 | COc1cccc2c1C(=O)c1c(OC)cc(/C=N/N)cc1C2=O | 
8 | 17.5 | COc1cccc2c1C(=O)c1c(OC)cc(/C=N/c3ccccc3)cc1C2=O | 
9 | 93.4 | CC(=O)OC[C@H]1OC(OC(C)=O)[C@H](/N=C/c2cc(O)c3c(c2)C(=O)c2cccc(O)c2C3=O)[C@H](OC(C)=O)[C@@H]1OC(C)=O (stereo not given in full) | IC50 [3]: 8.43 µM
10 | 18.4 | O=C1c2cccc(O)c2C(=O)c2c(O)cc(CCl)cc21 | 
11 | 14.3 | COc1cccc2c1C(=O)c1c(OC)cc(CCl)cc1C2=O | 
12 | < 10 | O=C1c2cccc(O)c2C(=O)c2c(O)cc(C[n+]3ccccc3)cc21 | 
13 | 68.8 | C[N+](C)(C)Cc1cc(O)c2c(c1)C(=O)c1cccc(O)c1C2=O | IC50 [3]: 18.7 µM
14 | < 10 | C[N+](C)(Cc1cc(O)c2c(c1)C(=O)c1cccc(O)c1C2=O)c1ccccc1 | 
15 | < 10 | COc1cccc2c1C(=O)c1c(OC)cc(C[n+]3ccccc3)cc1C2=O | 
16 | 94.5 | O=C1c2cccc(O)c2C(=O)c2c(O)cc(/C=N/c3ccccc3)cc21 | IC50 [3]: 3.87 µM
17 | 7.2 | CC(=O)OC[C@H]1OC(OC(C)=O)[C@H](NC(=O)c2cc(O)c3c(c2)C(=O)c2cccc(O)c2C3=O)[C@H](OC(C)=O)[C@@H]1OC(C)=O (stereo not given in full) | 
18 | 3.63 | O=C(O)c1cc(O)c2c(c1)C(=O)c1cccc(O)c1C2=O [RHEIN] | 

Row | Structure (SMILES) | inhibition at 50 µM [1] [%] | further results
19 | O=C1c2cccc(O)c2C(=O)c2c(O)cc(CO)cc21 [ALOE-EMODIN] | 22.5 | 

— ChEMBL document CHEMBL3120144, “Design, synthesis and molecular modeling of aloe-emodin derivatives as potent xanthine oxidase inhibitors” (Eur J Med Chem, 2014)
